Measured values as given in PMC4467241 (Clinical Pharmacology in Drug Development, 2014).
Like-named read-outs stand apart in the source and are kept apart here. Marks after values point to notes of the source that are not given here.

Columns and labels:
[1] = type: in vivo, human; conditions: for CL/F / AUC(0-t) / AUC(0-inf) / Cmax / half-life / tmax: plasma; for AUC(0-t) / AUC(0-inf) / Cmax / half-life / tmax: human, po; for AUC(0-t): AUC0–t; for AUC(0-inf): AUC0–∞
Summary of the method: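 Heparinised plasma was taken predose and at 0.5–48 h, spun within 30 min and stored at −70 °C. Parent and metabolite were measured by SPE LC–MS/MS; noncompartmental AUC, with ANOVA on log values giving geometric-mean ratio and 90% CI.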

[2] = cited from earlier work
[3] = 10 mg, MTX 10 mg oral alone (Day 1), N = 1
[4] = 12.5 mg, MTX 12.5 mg oral alone (Day 1), N = 1
[5] = 17.5 mg, MTX 17.5 mg oral alone (Day 1), N = 1
[6] = MTX 12.5 mg oral + Apremilast 30 mg Q12H (Day 8), N = 1
[7] = MTX 17.5 mg oral + Apremilast 30 mg Q12H (Day 8), N = 1
[8] = methotrexate in plasma, ANOVA, N = 15
[9] = methotrexate in plasma, all dose groups, N = 15, acceptance range 80–125%

CL/F ([1]; MTX 10 mg oral alone (Day 1), N = 1): 120 mL/min
CL/F ([1]; MTX 12.5 mg oral alone (Day 1), N = 1): 88 mL/min
CL/F ([1]; MTX 17.5 mg oral alone (Day 1), N = 1): 129 mL/min
CL/F ([1]; MTX 20 mg oral alone (Day 1), N = 6, arithmetic mean (SD)): 122 (33.7) mL/min
AUC(0-t) [1, 3]: 1390 ng·h/mL
AUC(0-inf) [1, 3]: 1380 ng·h/mL
Cmax [1, 3]: 323 ng/mL
half-life ([1]; 10 mg, t1/2, MTX 10 mg oral alone (Day 1), N = 1): 210 min
tmax [1, 3]: 1.45 h
AUC(0-t) [1, 4]: 2360 ng·h/mL
Cmax [1, 4]: 528 ng/mL
half-life ([1]; 12.5 mg, t1/2, MTX 12.5 mg oral alone (Day 1), N = 1): 216 min
tmax [1, 4]: 1 h
AUC(0-t) [1, 5]: 2250 ng·h/mL
Cmax [1, 5]: 646 ng/mL
half-life ([1]; 17.5 mg, t1/2, MTX 17.5 mg oral alone (Day 1), N = 1): 336 min
tmax [1, 5]: 1 h
AUC(0-t) [1, 6]: 3020 ng·h/mL
AUC(0-t) [1, 7]: 2270 ng·h/mL
AUC(0-inf) [1, 6]: 3010 ng·h/mL
Cmax [1, 6]: 669 ng/mL
Cmax [1, 7]: 565 ng/mL
half-life ([1]; t1/2, MTX 12.5 mg oral + Apremilast 30 mg Q12H (Day 8), N = 1): 192 min
tmax [1, 6]: 2.07 h
tmax [1, 7]: 1 h
Intra-subject CV% of AUC0–∞ ([1]; methotrexate in plasma, ANOVA, N = 14): 11.19%
Intra-subject CV% of AUC0–t [1, 8]: 10.57%
Intra-subject CV% of Cmax [1, 8]: 11.07%
AUC0–∞ ratio of geometric means (“methotrexate + apremilast”/“methotrexate”) ([1]; methotrexate in plasma, all dose groups, N = 14, acceptance range 80–125%): 100.39
tmax median difference (“MTX + Apremilast” − “MTX”) ([1]; methotrexate in plasma, all dose groups, N = 15, Hodges–Lehmann): 0.235 ^d hr
AUC0–t ratio of geometric means (“methotrexate + apremilast”/“methotrexate”) [1, 9]: 99.90
Cmax ratio of geometric means (“methotrexate + apremilast”/“methotrexate”) [1, 9]: 99.49
Structure (SMILES): CN(Cc1cnc2nc(N)nc(N)c2n1)c1ccc(C(=O)N[C@@H](CCC(=O)O)C(=O)O)cc1 [MTX, methotrexate, reference compound]
90% CI for Cmax, AUC0–t and AUC0–∞ versus FDA acceptance range of 80–125% ([1]; methotrexate with versus without apremilast): within the acceptance range for equivalency
Fraction metabolized to 7-hydroxy methotrexate [2]: ~10%
